These results are taken from ChEMBL document CHEMBL4261642, “Design, synthesis, and ex vivo evaluation of a selective inhibitor for retinaldehyde dehydrogenase enzymes” (Bioorg Med Chem, 2018).

In general, Ki refers to the equilibrium dissociation constant of an inhibitor or competing ligand from its target. One may read the inhibition as how much of the control response was suppressed. Usually IC50 stands for the midpoint of a concentration-inhibition curve. By Km is commonly meant the substrate concentration at which the rate is half of its maximum.

Experiment [1] can be described thus: Inhibition of N-terminal His6-tagged recombinant chick RALDH3 expressed in Escherichia coli BL21(DE3) cells using RAL as substrate measured after 30 mins in presence of NADH by Morrison's plot analysis. Further details: species or system Gallus gallus. A digest of the protocol: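 Ki obtained by fitting the Morrison tight-binding equation to the 20-min pre-incubation retinaldehyde/NADH fluorescence inhibition data. Inputs were enzyme concentration (RALDH1 0.358, RALDH2 0.091, RALDH3 0.355, hRALDH2 0.176 μM), substrate concentration and Km. Triplicates from 3–5 independent experiments.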

Experiment [2] addresses T1, Retinal dehydrogenase 2 (Gallus gallus) (UniProt O93344).
T1 sequence (whole entry): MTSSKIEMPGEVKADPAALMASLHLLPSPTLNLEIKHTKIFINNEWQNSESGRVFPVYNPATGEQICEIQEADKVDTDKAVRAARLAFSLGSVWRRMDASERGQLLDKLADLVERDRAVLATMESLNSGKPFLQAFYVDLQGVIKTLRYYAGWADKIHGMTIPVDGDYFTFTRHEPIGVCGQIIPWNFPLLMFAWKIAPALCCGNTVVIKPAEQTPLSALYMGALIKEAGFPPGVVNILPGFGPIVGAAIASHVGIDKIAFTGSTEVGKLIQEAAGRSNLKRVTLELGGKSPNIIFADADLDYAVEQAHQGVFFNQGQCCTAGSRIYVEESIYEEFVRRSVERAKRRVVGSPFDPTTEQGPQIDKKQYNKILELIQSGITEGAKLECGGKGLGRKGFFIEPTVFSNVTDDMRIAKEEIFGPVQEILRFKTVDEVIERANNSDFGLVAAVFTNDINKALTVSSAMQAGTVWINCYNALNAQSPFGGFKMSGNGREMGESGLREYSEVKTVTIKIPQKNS
As to the kind of experiment: Inhibition of RALDH2 in choroidal cytosol fraction from 4 day recovering chick assessed as inhibition of ATRA synthesis at 0.1 to 6 uM pre-incubated for 20 mins followed by […] addition and measured after 30 mins by HPLC analysis. A digest of the protocol: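 Choroid cytosol fractions (100,000 × g supernatant) from 4-day recovering chick eyes pre-incubated 20 min at 37°C with 0.01–6 μM inhibitor or DMSO. Reaction started with 4 mM NAD+ and 25 μM all-trans-retinaldehyde, 30 min at 37°C. ATRA extracted and quantified by reverse-phase HPLC (350 nm, MS). Two experiments, n = 3–5 each.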

Experiment [3] deals with T2, Retinal dehydrogenase 2 (Gallus gallus, UniProt O93344).
T2 sequence (O93344 whole entry): T1 sequence (whole entry)
As to the kind of experiment: Inhibition of N-terminal His6-tagged recombinant chick RALDH2 expressed in Escherichia coli BL21(DE3) cells using RAL as substrate preincubated for 20 mins followed by substrate addition and measured after 30 mins in presence of NADH by fluorescence assay. An outline of the steps: (§1)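 Purified His-tagged recombinant enzyme in dialysis buffer with 2 mM DTT. Amounts were chick RALDH1 2 μg (0.358 μM), chick RALDH2 0.5 μg (0.091 μM), chick RALDH3 2 μg (0.355 μM) and human RALDH2 1 μg (0.176 μM). Enzyme pre-incubated 20 min at 37°C with 0–10 μM inhibitor in DMSO. Reaction started with final 4 mM NAD+ in pyrophosphate pH 8.2 buffer plus 250 μM retinaldehyde, 30 min at 37°C. NADH read fluorimetrically (Ex/Em 540/590) against a standard curve. Triplicates, 3–5 experiments.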

The target of experiment [4] is T2, Retinal dehydrogenase 2. As to the kind of experiment: Inhibition of chick RALDH2 expressed in doxycycline-inducible HEK293 cells assessed as inhibition of ATRA synthesis after 24 hrs in presence of […]. It is filed as cell-based.
Experiment [5] addresses T1, Retinal dehydrogenase 2 (Gallus gallus). As to the kind of experiment: Inhibition of chick RALDH2 expressed in doxycycline-inducible HEK293 cells assessed as inhibition of ATRA synthesis at 1 uM after 24 hrs in presence of […]. It is filed as cell-based.
The species named for experiment [6] is Gallus gallus. As to the kind of experiment: Inhibition of N-terminal His6-tagged recombinant chick RALDH3 expressed in Escherichia coli BL21(DE3) cells at 250 nM using RAL as substrate assessed as Km preincubated for 20 mins followed by substrate addition and measured after 30 mins in presence of NADH by fluorescence assay (reference value: 84.45 +/- 30.99 microM).

Experiment [7] addresses T1, Retinal dehydrogenase 2 (Gallus gallus). In words: Inhibition of N-terminal His6-tagged recombinant chick RALDH2 expressed in Escherichia coli BL21(DE3) cells up to 500 nM using RAL as substrate assessed as inactivation rate constant preincubated up to 40 mins followed by substrate addition and measured after 30 mins in presence of NADH by fluorescence assay. An outline of the steps:
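Chick RALDH2 pre-incubated 10, 20 and 40 min with 0–500 nM inhibitor, then assayed with retinaldehyde/NAD+ by fluorimetric NADH. kobs taken from linear regression of log % activity remaining versus pre-incubation time. KI and kinact obtained by nonlinear regression of kobs versus inhibitor concentration.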

Experiment [8] is described as follows: Inhibition of N-terminal His6-tagged recombinant chick RALDH3 expressed in Escherichia coli BL21(DE3) cells using RAL as substrate preincubated for 20 mins followed by substrate addition and measured after 30 mins in presence of NADH by fluorescence assay. Further details: species or system Gallus gallus. An outline of the steps: as §1
In experiment [9] the target is T1, Retinal dehydrogenase 2 (Gallus gallus). In words: Inhibition of chick RALDH2 expressed in doxycycline-inducible HEK293 cells assessed as inhibition of ATRA synthesis at 0.05 uM after 24 hrs in presence of […]. It is filed as cell-based.
Experiment [10] concerns the target T2, Retinal dehydrogenase 2. As to the kind of experiment: Inhibition of RALDH2 in choroidal cytosol fraction from 4 day recovering chick assessed as inhibition of ATRA synthesis pre-incubated for 20 mins followed by […] addition and measured after 30 mins by HPLC analysis.
The species entered for experiment [11] is Gallus gallus. In words: Inhibition of N-terminal His6-tagged recombinant chick RALDH3 expressed in Escherichia coli BL21(DE3) cells at 250 nM using RAL as substrate assessed as Vmax preincubated for 20 mins followed by substrate addition and measured after 30 mins in presence of NADH by fluorescence assay (reference value: 107.3 +/- 15.97 pmol/microM/min).

For experiment [12], the target named is T1, Retinal dehydrogenase 2 (Gallus gallus). In words: Inhibition of N-terminal His6-tagged recombinant chick RALDH2 expressed in Escherichia coli BL21(DE3) cells at 50 nM using RAL as substrate assessed as remaining activity preincubated for 20 mins followed by compound washout by ultrafiltration and subsequent addition of substrate and measured after 30 mins in presence of NADH by fluorescence assay (reference value: 100.0 +/- 11.57%). An outline of the steps: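 Chick RALDH2 (91 nM) pre-incubated 20 min with 0–50 nM inhibitor. Unbound inhibitor removed by ultrafiltration before adding 250 μM retinaldehyde and 4 mM NAD+, 30 min at 37°C. NADH measured fluorimetrically. Activity expressed as % of vehicle. Triplicates; one-way ANOVA with Bonferroni test.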

With `CC1=C(/C=C/C(C)=C/C=C/C(C)=C/C(=O)C(Cl)Cl)C(C)(C)CCC1`, in experiment [1], the inhibition constant Ki is 6.74 nM. The inhibition in experiment [2] is 70 to 96%; in experiment [5], 92%; in [9] it was 42%. The IC50 worked out at 55 nM at Retinal dehydrogenase 2 [3], 187 nM at Retinal dehydrogenase 2 [4], 161 nM in [8] and 53.6 nM at Retinal dehydrogenase 2 [10]. Further, the Michaelis constant (Km) in the experiment filed under Gallus gallus [6] is 46.1 µM. The Kinact in experiment [7] was 0.0159 min⁻¹. In addition, the Vmax in the experiment listed under Gallus gallus [11] came out at 41.6 pmol/µM/min. The Activity in [12] stood at 23%.
